Among the data in ChEMBL document CHEMBL3243985, “Synthesis of two metabolites of (+)-propoxyphene” (J Med Chem, 1977) are inhibition, ED50 and Activity values, retold here.

Each structure is given as a SMILES string. Activity calls are given as the source filed them. No cut-off for these calls is given here.

In data set [1] the test system is Mus musculus. The experiment in a line: Analgesic activity in sc dosed mouse assessed as peak inhibition of acetic acid-induced writhing measured at 5 to 15 mins. Format: functional, organism-based.
Data set [2] deals with Mus musculus. The experiment in a line: Analgesic activity in sc dosed mouse assessed as inhibition of acetic acid-induced writhing measured at 30 to 60 mins. Format: functional, organism-based.
In data set [3] the test system is Mus musculus. Description: Analgesic activity in sc dosed mouse assessed as inhibition of acetic acid-induced writhing. It is filed as functional. Summed up: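 Test agents were given to mice by subcutaneous injection, and doses were expressed in mg/kg. The ED50 was derived from the dose-response data and reported with 95% confidence limits.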
In general terms: An intraperitoneal irritant provokes the stretching counted in writhing tests.

The subject of data set [4] is Mus musculus. Description: Analgesic activity in sc dosed mouse assessed as inhibition of acetic acid-induced writhing in presence of 10 mg/kg naloxone. Format: functional, organism-based. Set-up: dose 10 mg/kg. To be noted: at 10 mg/kg.
The species entered for data set [5] is Mus musculus. The experiment in a line: Toxicity in mouse assessed as scratching at injection site at 1 mg/ml. Format: organism-based. To be noted: in vivo.
The subject of data set [6] is Mus musculus. The experiment in a line: Analgesic activity in mouse assessed as inhibition of acetic acid-induced writhing at 100 mg/kg, sc. Format: functional, organism-based. The arrangement: dose 100 mg/kg.

Regarding `CCC(=O)O[C@](Cc1ccccc1)(c1ccccc1)[C@H](C)CN`, the inhibition entry with Mus musculus [1] and in the data set with Mus musculus [2] was “Active” throughout. Moreover, the ED50 with Mus musculus [3] was 25 mg/kg. Also, in the data set with Mus musculus [4], the inhibition result is “inactive”. For the same compound, the Activity result in the data set filed under Mus musculus [5] is listed as “Toxic”.
Turning to `CCC(=O)OC(Cc1ccccc1)(c1ccccc1)C(C)CN.Cl` (racemic), the inhibition result with Mus musculus [1] and in the data set on Mus musculus [2] was “Active” throughout. The 50% effective dose (ED50) in the data set with Mus musculus [3] came out at 51 mg/kg. Also, the inhibition entry with Mus musculus [4] is “inactive”. Moreover, the Activity entry in the data set filed under Mus musculus [5] was “Toxic”.
Consider `CCC1=NCC(C)C(Cc2ccccc2)(c2ccccc2)O1` (racemic), for which the inhibition result in the data set on Mus musculus [6] was “inactive”.
In the case of `CCC(=O)O[C@](Cc1ccccc1)(c1ccccc1)[C@H](C)CN(C)C` [PROPOXYPHENE], the ED50 in the data set with Mus musculus [3] came to 6.9 mg/kg.

A word on the ED50: it is the midpoint of the dose-response relation.
